How the values were obtained:
[1] = test system: T47D; test: Cytotoxicity against human T47D cells at 10 uM after 48 hrs by MTT assay; format: functional
Procedure, shortened: (§1)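 Single-dose screen in the NCI 60-cell-line panel, run according to the Developmental Therapeutics Program protocol (one-dose mean graph). The result is the growth percentage of treated cells relative to untreated control cells.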

[2] = Cytotoxicity against human H1299 cells at 10 uM after 48 hrs by MTT assay realtive to control; format: functional; settings: NCI-H1299, 48 h
Procedure, shortened: (§2)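 H1299 non-small-cell lung cells were kept in RPMI 1640 with 10% FBS and penicillin/streptomycin at 37 °C under 5% CO2. About 2 × 10^3 cells per well were pre-incubated for 24 h. Compound was added from freshly made DMSO solution diluted in complete medium and left for 48 h. MTT was then added for 4 h at 37 °C, followed by 20% SDS/50% DMF lysis buffer for 16 h at 37 °C, and absorbance read at 550 nm.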

[3] = Cytotoxicity against human H1299 cells at 100 uM after 48 hrs by MTT assay realtive to control; format: functional; settings: NCI-H1299, 48 h; procedure, shortened: as §2
[4] = test system: Hs-578T; test: Cytotoxicity against human HS578T cells at 10 uM after 48 hrs by MTT assay; format: functional; settings: values are per cent of control
Procedure, shortened: (§3)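 Single-dose screen on the NCI 60-cell-line panel, run to the Developmental Therapeutics Program protocol (one-dose mean graph). Each value is the growth percentage of treated cells against untreated control cells.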

[5] = test system: LOX IMVI; test: Cytotoxicity against human LOXIMVI cells at 10 uM after 48 hrs by MTT assay; format: functional; settings: values are per cent of control; procedure, shortened: as §3
[6] = test system: NCI-H522; test: Growth percent of human NCI-H522 cells at 10 uM after 48 hrs by MTT assay; settings: NCI-H522, 48 h
[7] = test system: DU-145; test: Cytotoxicity against human DU145 cells at 10 uM after 48 hrs by MTT assay; format: functional; settings: DU-145, 48 h, values are per cent of control; procedure, shortened: as §3
[8] = test system: SK-OV-3; test: Cytotoxicity against human SKOV3 cells at 10 uM after 48 hrs by MTT assay; format: functional; settings: SK-OV-3, 48 h; procedure, shortened: as §3
[9] = test system: SF-295; test: Cytotoxicity against human SF295 cells at 10 uM after 48 hrs by MTT assay; format: functional; settings: SF-295, 48 h, values are per cent of control; procedure, shortened: as §3
[10] = test system: EKVX; test: Cytotoxicity against human EKVX cells at 10 uM after 48 hrs by MTT assay; format: functional; procedure, shortened: as §3
[11] = test system: NCI/ADR-RES; test: Cytotoxicity against human NCI/ADR-RES cells at 10 uM after 48 hrs by MTT assay; format: functional; procedure, shortened: as §3
[12] = test system: UO-31; test: Cytotoxicity against human UO31 cells at 10 uM after 48 hrs by MTT assay; format: functional; settings: UO-31, 48 h, values are per cent of control; procedure, shortened: as §1
[13] = test system: A498; test: Cytotoxicity against human A498 cells at 10 uM after 48 hrs by MTT assay; format: functional; settings: A498, 48 h; procedure, shortened: as §3
[14] = test system: NCI-H226; test: Cytotoxicity against human NCI-H226 cells at 10 uM after 48 hrs by MTT assay; format: functional; settings: NCI-H226, 48 h; procedure, shortened: as §3
[15] = test system: HCT-15; test: Growth percent of human HCT15 cells at 10 uM after 48 hrs by MTT assay; settings: HCT-15, 48 h
[16] = target: T1, Telomerase reverse transcriptase (Homo sapiens, UniProt O14746); test: Effect on human TERT expressed in H1299 cells at 1 uM after 24 hrs by SEAP assay relative to control
T1 sequence (O14746 whole entry): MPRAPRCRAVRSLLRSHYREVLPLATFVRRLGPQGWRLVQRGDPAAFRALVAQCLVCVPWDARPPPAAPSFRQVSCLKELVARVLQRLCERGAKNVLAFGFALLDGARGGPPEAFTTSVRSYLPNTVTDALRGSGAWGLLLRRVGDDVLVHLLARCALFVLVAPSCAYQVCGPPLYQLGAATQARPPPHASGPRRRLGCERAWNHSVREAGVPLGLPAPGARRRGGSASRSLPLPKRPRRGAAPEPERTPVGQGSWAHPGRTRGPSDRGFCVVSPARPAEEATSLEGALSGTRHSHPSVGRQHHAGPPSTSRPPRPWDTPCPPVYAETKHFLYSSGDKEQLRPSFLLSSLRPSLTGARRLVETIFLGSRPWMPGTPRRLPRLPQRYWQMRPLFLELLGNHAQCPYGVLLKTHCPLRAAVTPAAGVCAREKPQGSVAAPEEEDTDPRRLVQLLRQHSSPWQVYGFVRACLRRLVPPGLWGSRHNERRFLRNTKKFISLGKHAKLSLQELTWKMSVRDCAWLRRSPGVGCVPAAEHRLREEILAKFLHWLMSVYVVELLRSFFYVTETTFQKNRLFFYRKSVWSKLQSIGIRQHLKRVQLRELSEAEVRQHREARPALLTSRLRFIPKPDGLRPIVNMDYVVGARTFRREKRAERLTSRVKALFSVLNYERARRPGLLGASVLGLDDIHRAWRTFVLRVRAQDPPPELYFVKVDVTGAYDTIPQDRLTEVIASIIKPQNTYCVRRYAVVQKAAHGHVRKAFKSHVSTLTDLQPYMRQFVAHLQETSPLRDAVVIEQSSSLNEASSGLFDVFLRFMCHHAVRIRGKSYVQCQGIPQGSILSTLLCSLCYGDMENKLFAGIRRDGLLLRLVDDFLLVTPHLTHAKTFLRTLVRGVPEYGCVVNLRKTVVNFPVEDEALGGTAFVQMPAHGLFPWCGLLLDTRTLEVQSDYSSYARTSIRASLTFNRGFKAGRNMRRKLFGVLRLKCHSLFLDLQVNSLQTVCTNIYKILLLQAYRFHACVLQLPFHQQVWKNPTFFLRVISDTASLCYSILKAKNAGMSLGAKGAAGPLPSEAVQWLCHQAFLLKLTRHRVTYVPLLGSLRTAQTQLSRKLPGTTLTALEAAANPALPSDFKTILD

[17] = test system: SK-MEL-5; test: Cytotoxicity against human SK-MEL-5 cells at 10 uM after 48 hrs by MTT assay; format: functional; settings: SK-MEL-5, 48 h, values are per cent of control; procedure, shortened: as §3
[18] = test system: SR; test: Cytotoxicity against human SR cells at 10 uM after 48 hrs by MTT assay; format: functional; procedure, shortened: as §1
[19] = test system: BT-549; test: Cytotoxicity against human BT549 cells at 10 uM after 48 hrs by MTT assay; format: functional; settings: BT-549, 48 h; procedure, shortened: as §3
[20] = Cytotoxicity against human TERT immortalized BJ1 cells at 100 uM after 48 hrs by MTT assay relative to control; format: cell-based, BJ
Procedure, shortened: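 hTERT-immortalized BJ1 fibroblasts were grown in DMEM with 10% FCS, 1 mM pyruvate and 4 mM […]. Cells (about 2 × 10^3 per well) were seeded and held 24 h at 37 °C. Compounds were freshly dissolved in DMSO, diluted into medium and left on the cells 48 h. MTT was added for 4 h, then SDS/DMF lysis buffer for 16 h. Absorbance was read at 550 nm and expressed relative to untreated cells (100%).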

[21] = test system: NCI-H460; test: Growth percent of human NCI-H460 cells at 10 uM after 48 hrs by MTT assay; settings: NCI-H460, 48 h
[22] = test system: UACC-62; test: Cytotoxicity against human UACC62 cells at 10 uM after 48 hrs by MTT assay; format: functional; settings: UACC-62, 48 h, values are per cent of control; procedure, shortened: as §1
[23] = target: T1, Telomerase reverse transcriptase; test: Effect on human TERT expressed in BJ1 cells at 1 uM after 24 hrs by SEAP assay realtive to control; settings: BJ
[24] = test system: SNB-19; test: Cytotoxicity against human SNB19 cells at 10 uM after 48 hrs by MTT assay; format: functional; settings: SNB-19, 48 h, values are per cent of control; procedure, shortened: as §3
[25] = Cytotoxicity against human CAK1-1 cells at 10 uM after 48 hrs by MTT assay; format: functional; settings: CAK1-1, 48 h; procedure, shortened: as §3
[26] = test system: SK-MEL-28; test: Cytotoxicity against human SK-MEL-28 cells at 10 uM after 48 hrs by MTT assay; format: functional; settings: SK-MEL-28, 48 h, values are per cent of control; procedure, shortened: as §3
[27] = test system: OVCAR-4; test: Cytotoxicity against human OVCAR4 cells at 10 uM after 48 hrs by MTT assay; format: functional; settings: OVCAR-4, 48 h; procedure, shortened: as §3
[28] = test system: CCRF-CEM; test: Cytotoxicity against human CCRF-CEM cells at 10 uM after 48 hrs by MTT assay; format: functional; procedure, shortened: as §3
[29] = test system: SF-539; test: Cytotoxicity against human SF539 cells at 10 uM after 48 hrs by MTT assay; format: functional; settings: SF-539, 48 h, values are per cent of control; procedure, shortened: as §3
[30] = test system: MOLT-4; test: Cytotoxicity against human MOLT4 cells at 10 uM after 48 hrs by MTT assay; format: functional; settings: MOLT-4, 48 h; procedure, shortened: as §3
[31] = test system: Malme-3M; test: Cytotoxicity against human MALME3M cells at 10 uM after 48 hrs by MTT assay; format: functional; settings: values are per cent of control; procedure, shortened: as §3
[32] = test system: SNB-75; test: Cytotoxicity against human SNB75 cells at 10 uM after 48 hrs by MTT assay; format: functional; settings: SNB-75, 48 h, values are per cent of control; procedure, shortened: as §1
[33] = test system: NCI-H322M; test: Cytotoxicity against human NCI-H322M cells at 10 uM after 48 hrs by MTT assay; format: functional; procedure, shortened: as §3
[34] = test system: MDA-MB-231; test: Cytotoxicity against human MDA-MB-231/ATCC cells at 10 uM after 48 hrs by MTT assay; format: functional; settings: MDA-MB-231, 48 h; procedure, shortened: as §3
[35] = test system: MCF7; test: Cytotoxicity against human MCF7 cells at 10 uM after 48 hrs by MTT assay; format: functional; settings: MCF7, 48 h, values are per cent of control; procedure, shortened: as §3

Row | SMILES | growth percent at 10 µM [1] | viability at 10 µM [2] | viability at 100 µM [3] | growth, % of control at 10 µM [4] | growth, % of control at 10 µM [5] | growth percent at 10 µM [6] | growth, % of control at 10 µM [7] | growth percent at 10 µM [8] | growth, % of control at 10 µM [9] | growth percent at 10 µM [10] | growth percent at 10 µM [11] | growth, % of control at 10 µM [12] | growth percent at 10 µM [13] | growth percent at 10 µM [14] | growth percent at 10 µM [15] | residual activity [16] | growth, % of control at 10 µM [17] | growth percent at 10 µM [18] | growth percent at 10 µM [19] | viability at 48 h, 100 µM [20] | further results
1 | CCN(CC)CCC(=O)Nc1ccc2c(c1)C(=O)c1cc(NC(=O)CCN(CC)CC)ccc1C2=O | 68.6% | 41% | 1% | -23.8% | 3.39% | 28% | 10.2% | 44% | -19.9% | 60% | 59.5% | -31.5% | -38.8% | 49.9% | 17.4% | 76% | 82.8% | -0.39% | 57% | 36% | growth percent at 10 µM [21]: 9.5%; growth, % of control at 10 µM [22]: 44.5%; residual activity [23]: 84%; growth, % of control at 10 µM [24]: 75.8%; growth percent at 10 µM [25]: 3.27%; growth, % of control at 10 µM [26]: 2.56%; growth percent at 10 µM [27]: 24.9%; growth percent at 10 µM [28]: -6.02%; growth, % of control at 10 µM [29]: 37.1%; growth percent at 10 µM [30]: 5.42%; growth, % of control at 10 µM [31]: 62.4%; growth, % of control at 10 µM [32]: 46.6%; growth percent at 10 µM [33]: 44.8%; growth percent at 10 µM [34]: 31.3%; growth, % of control at 10 µM [35]: 9.34%
2 | O=C(CCN1CCCC1)Nc1ccc2c(c1)C(=O)c1cc(NC(=O)CCN3CCCC3)ccc1C2=O | 59% | 54% | 12% | 5.26% | 30.7% | 29.2% | 29.5% | 27.1% | 48.6% | 58.7% | 80.6% | 5.27% | -0.91% | 41.1% | 56.1% | 73% | 56.9% | 19.8% | 76.9% | 39% | growth percent at 10 µM [21]: 25.5%; growth, % of control at 10 µM [22]: 42.7%; growth, % of control at 10 µM [24]: 67%; growth percent at 10 µM [25]: 55.5%; growth, % of control at 10 µM [26]: 15%; growth percent at 10 µM [27]: 49.8%; growth percent at 10 µM [28]: 3.74%; growth, % of control at 10 µM [29]: 33.8%; growth percent at 10 µM [30]: 23%; growth, % of control at 10 µM [31]: 47%; growth, % of control at 10 µM [32]: 77.5%; growth percent at 10 µM [33]: 45.8%; growth percent at 10 µM [34]: 30.5%; growth, % of control at 10 µM [35]: 13.3%
3 | O=C1c2ccc(NC(=O)C3CC3)cc2C(=O)c2cc(NC(=O)C3CC3)ccc21 | 79.8% | 36% | 43% | 119% | 90.3% | 89.4% | 98.8% | 93.2% | 86.6% | 94.3% | 90.8% | 95.5% | 92.3% | 101% | 86.3% | 80% | 75.7% | 1.69% | 92.5% | 47% | growth percent at 10 µM [21]: 89%; growth, % of control at 10 µM [22]: 81%; growth, % of control at 10 µM [24]: 98.8%; growth percent at 10 µM [25]: 88.4%; growth, % of control at 10 µM [26]: 109%; growth percent at 10 µM [27]: 97.5%; growth percent at 10 µM [28]: 90.7%; growth, % of control at 10 µM [29]: 93.2%; growth percent at 10 µM [30]: 94.3%; growth, % of control at 10 µM [31]: 91.8%; growth, % of control at 10 µM [32]: 89.2%; growth percent at 10 µM [33]: 106%; growth percent at 10 µM [34]: 97%; growth, % of control at 10 µM [35]: 77.4%

Reference: ChEMBL document CHEMBL1155063 (Bioorg Med Chem, 2008)
